Test results: publication PMC3579501 (Transplantation, 2011)
“And” between values parts separate entries of the source, which are not always exact repeats. Identical values can stand only once. Like-named read-outs stand apart in the source and are kept apart here. Marks after values point to notes of the source that are not given here.

Tests used:
[1] = assay type: in vivo, human
Summary of the method: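 Uses the first log-transformed dose-normalized trough, taken within 4 days posttransplant. Variants and clinical factors were analysed by multiple linear regression with stepwise variable selection. Effect estimates and standard errors were taken from the final model. Age was mean-centered at 50.2 years. Center p-value is from the overall F-test.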

[2] = assay type: in vivo, human; remark: listed apart in the source
Summary of the method: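 Adult kidney or kidney-pancreas recipients on tacrolimus with mycophenolate and steroids, with or without induction. Whole-blood troughs were drawn before an oral dose: two per week in weeks 1–8 and two per month in months 3–6. Measurement was mostly by LC-MS. Doses were adjusted to center targets, generally 8–12 ng/mL (months 0–3) and 6–10 ng/mL (months 4–6). Dose-normalized trough = trough/daily dose (mg/kg). AA and non-AA were compared by Wilcoxon-Mann-Whitney.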

[3] = assay type: in vivo, human; remark: listed apart in the source
Summary of the method: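 Log of trough (ng/mL) divided by total daily dose (mg/kg), from up to 24 troughs per patient over 6 months, fitted by general linear model. Time posttransplant (1–24) was categorical, with a covariance structure for repeated measures. Clinical factors were retained at backward-selection F-test p<0.15. Variants were tested one at a time (additive model, Toeplitz covariance), adjusted for center and retained factors. Significance was set at FDR 20%, effective m=2110.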

[4] = CYP3A5*3/*3 compared to *1/*1 or *1/*3; cited from earlier work
[5] = cited from earlier work
CYP3A5 = conditions: cited from earlier work
[6] = African American (n=144), over the first 6 months
[7] = nonAfrican American (n=551), over the first 6 months

Effect on log transformed dose-normalized first trough (Estimate ± SE) ([1]; African American subjects only, Diabetes): 0.45 ± 0.12 | Effect on log transformed dose-normalized first trough (Estimate ± SE) ([1]; African American subjects only, rs776746 (CYP3A5)): −0.25 ± 0.08 | Effect on log transformed dose-normalized first trough (Estimate ± SE) ([1]; African American subjects only, rs2072374 (CNAP1)): −0.45 ± 0.17 | Effect on log transformed dose-normalized first trough (Estimate ± SE) ([1]; African American subjects only, rs2239393 (COMT)): −0.19 ± 0.08 | Effect on log transformed dose-normalized first trough (Estimate ± SE) ([1]; African American subjects only, rs2280789 (CCL5)): 0.23 ± 0.10 | Effect on log transformed dose-normalized first trough (Estimate ± SE) ([1]; African American subjects only, rs2288648 (FASTK)): −0.41 ± 0.17 | Effect on log transformed dose-normalized first trough (Estimate ± SE) ([1]; African American subjects only, rs3136228 (MSH6)): −0.20 ± 0.08 | Effect on log transformed dose-normalized first trough (Estimate ± SE) ([1]; African American subjects only, rs12114000 (CYP3A4)): 0.38 ± 0.11 | Effect on log transformed dose-normalized first trough (Estimate ± SE) ([1]; Non-African American subjects only, Age in years, mean-centered at 50.2 years): 0.010 ± 0.002 | Effect on log transformed dose-normalized first trough (Estimate ± SE) ([1]; Non-African American subjects only, Diabetes): 0.21 ± 0.06 | Effect on log transformed dose-normalized first trough (Estimate ± SE) ([1]; Non-African American subjects only, rs4926 (SERPING1)): −0.12 ± 0.04 | Effect on log transformed dose-normalized first trough (Estimate ± SE) ([1]; Non-African American subjects only, rs17567 (EPS15)): 0.12 ± 0.05 | Effect on log transformed dose-normalized first trough (Estimate ± SE) ([1]; Non-African American subjects only, rs776746 (CYP3A5)): −0.31 ± 0.07 | Effect on log transformed dose-normalized first trough (Estimate ± SE) ([1]; Non-African American subjects only, rs1800822 (FMO3)): 0.20 ± 0.09 | Effect on log transformed dose-normalized first trough (Estimate ± SE) ([1]; Non-African American subjects only, rs2239393 (COMT)): −0.07 ± 0.04 | Effect on log transformed dose-normalized first trough (Estimate ± SE) ([1]; Non-African American subjects only, rs2608555 (GAN)): 0.17 ± 0.04 | Effect on log transformed dose-normalized first trough (Estimate ± SE) ([1]; Non-African American subjects only, rs3135506 (APOA5)): −0.23 ± 0.08 | Effect on log transformed dose-normalized first trough (Estimate ± SE) ([1]; Non-African American subjects only, rs3734354 (SIM1)): 0.20 ± 0.06 | Effect on log transformed dose-normalized first trough (Estimate ± SE) ([1]; all subjects model, Age in years, mean-centered at 50.2 years): 0.008 ± 0.002 | Effect on log transformed dose-normalized first trough (Estimate ± SE) ([1]; all subjects model, Diabetes): 0.23 ± 0.05 | Effect on log transformed dose-normalized first trough (Estimate ± SE) ([1]; all subjects model, rs3448 (GPX1)): 0.07 ± 0.04 | Effect on log transformed dose-normalized first trough (Estimate ± SE) ([1]; all subjects model, rs4926 (SERPING1)): −0.09 ± 0.04 | Effect on log transformed dose-normalized first trough (Estimate ± SE) ([1]; all subjects model, rs13321 (TNC)): 0.06 ± 0.04 | Effect on log transformed dose-normalized first trough (Estimate ± SE) ([1]; all subjects model, rs17567 (EPS15)): 0.10 ± 0.04 | Effect on log transformed dose-normalized first trough (Estimate ± SE) ([1]; all subjects model, rs776746 (CYP3A5)): −0.33 ± 0.05 | Effect on log transformed dose-normalized first trough (Estimate ± SE) ([1]; all subjects model, rs2072374 (CNAP1)): −0.08 ± 0.04 | Effect on log transformed dose-normalized first trough (Estimate ± SE) ([1]; all subjects model, rs2239393 (COMT)): −0.28 ± 0.08 | Effect on log transformed dose-normalized first trough (Estimate ± SE) ([1]; all subjects model, rs2608555 (GAN)): 0.15 ± 0.04 | Effect on log transformed dose-normalized first trough (Estimate ± SE) ([1]; all subjects model, rs2687117 (CYP3A4)): 0.26 ± 0.08 | Effect on log transformed dose-normalized first trough (Estimate ± SE) ([1]; all subjects model, rs3135506 (APOA5)): −0.23 ± 0.07 | Effect on log transformed dose-normalized first trough (Estimate ± SE) ([1]; all subjects model, rs3734354 (SIM1)): 0.19 ± 0.06 | Effect on log transformed dose-normalized first trough (Estimate ± SE) ([1]; all subjects model, rs4646312 (COMT)): 0.22 ± 0.08 | Median trough ([2]; AAs, remained despite 60% higher doses (Figure 1)): < 8 ng/mL | Trough concentration, median (interquartile range) [2, 6]: 6.2 (4.4–8.4) ^d ng/mL | Trough dose-normalized, median (interquartile range) [2, 6]: 68.3 (46.1–103.6) ^d ng/ml per mg/kg/day | Subjects with first trough <8 ng/mL ([2]; African Americans): 96.6% | First trough concentration (week one posttransplant), median (interquartile range) ([2]; African Americans, daily dose 4.0 (4.0–5.0) mg/day): 2.1 (1.2–3.5) ng/mL | Dose-normalized trough, median (interquartile range) ([2]; CYP3A5*1/*1 genotype): 54.3(37.9–80.3) ng/mL per mg/kg | Trough concentration, median (interquartile range) ([2]; CYP3A5 *1/*1 genotype (rs776746)): 5.8(4.1–7.9) ng/mL | Dose-normalized trough, median (interquartile range) ([2]; CYP3A5 *1/*3 genotype): 77.8(53.1–114.6) ng/mL per mg/kg | Trough concentration, median (interquartile range) ([2]; CYP3A5 *1/*3 genotype (rs776746)): 7.1(5.1–9.3) ng/mL | Dose-normalized trough, median (interquartile range) ([2]; CYP3A5 *3/*3 genotype): 141.1(91.7–214.5) ng/mL per mg/kg | Trough concentration, median (interquartile range) ([2]; CYP3A5 *3/*3 genotype (rs776746)): 8.4(6.5–10.5) ng/mL | Trough dose-normalized, median (interquartile range) ([2]; all subjects (n=695), over the first 6 months): 116.5 (70.7–186.3) ng/ml per mg/kg/day | Trough concentration, median (interquartile range) ([2]; all subjects (n=695), over the first 6 months, whole blood, oral dosing): 7.9 (5.9–10.1) ng/mL | Trough concentration, median (interquartile range) ([2]; center 1, 6 month study period): 9.5 (8.0–11.4) ng/mL | Trough concentration, median (interquartile range) ([2]; center 2, 6 month study period): 10.5 (7.4–13.0) ng/mL | Trough concentration, median (interquartile range) ([2]; center 3, 6 month study period): 7.9 (6.1–10.1) ng/mL | Trough concentration, median (interquartile range) ([2]; center 4, 6 month study period): 9.7 (7.5–12.2) ng/mL | Trough concentration, median (interquartile range) ([2]; center 5, 6 month study period): 8.9 (7.1–10.6) ng/mL | Trough concentration, median (interquartile range) ([2]; center 6, 6 month study period): 9.1 (7.0–11.3) ng/mL | Trough concentration, median (interquartile range) ([2]; center 7, 6 month study period): 6.6 (4.7–8.7) ng/mL | First trough concentration ([2]; measured within 4 days after transplantation, in most subjects): < 5 ng/mL | Troughs achieved ([2]; non-AA group, quickly achieved (Figure 1)): > 8 ng/mL | Subjects with first trough <8 ng/mL ([2]; non-African Americans): 73.9% | Trough concentration, median (interquartile range) [2, 7]: 8.3 (6.4–10.4) ng/mL | Trough dose-normalized, median (interquartile range) [2, 7]: 131.4 (83.0–201.8) ng/ml per mg/kg/day | Median trough lower in AA than in non-AA recipients ([2]; over the 6 month study period, AAs on 60% higher median daily dose): 2.1 ng/mL | Reduction in log transformed dose-normalized trough ([3]; AA race relative to non-AAs): 0.04 | Increase in dose-normalized trough ([3]; CYP3A4 (rs7801671, rs12114000, rs2687117), CYP3A7 (rs2687080, rs776740), CYP3A5 (rs10264272) variants, adjusted for rs776746): 20–32% | Increase in log transformed dose-normalized troughs ([3]; calcium channel blocker (CCB) use): 0.03 | Increase in log transformed dose-normalized troughs ([3]; diabetes): 0.12 | Increase in log transformed dose-normalized troughs ([3]; male gender): 0.17 | Reduction in log transformed dose-normalized troughs ([3]; one A allele (CYP3A5*1, rs776746)): 36% | Effect on log transformed dose-normalized troughs (estimate ± SE) ([3]; one A allele (CYP3A5*1, rs776746), adjusted for clinical factors): −0.44±0.03 | Increase in log transformed dose-normalized troughs ([3]; one allele of CYP3A4 (rs7801671, rs12114000, rs2687117), CYP3A7 (rs2687080, rs776740), CYP3A5 (rs10264272) variants, adjusted for rs776746): 0.18–0.28 | Reduction in log transformed dose-normalized troughs ([3]; two A alleles (CYP3A5*1, rs776746)): 59%
SMILES: C=CC[C@@H]1/C=C(\C)C[C@H](C)C[C@H](OC)[C@H]2O[C@@](O)(C(=O)C(=O)N3CCCC[C@H]3C(=O)O[C@H](/C(C)=C/[C@@H]3CC[C@@H](O)[C@H](OC)C3)[C@H](C)[C@@H](O)CC1=O)[C@H](C)C[C@@H]2OC [tacrolimus, Tacrolimus]
First trough concentration (week one posttransplant), median (interquartile range) ([2]; non-African Americans, daily dose 4.0 [4.0–6.0] mg/day): 5.0 [3.1–8.2] ng/mL and 5.0 (3.1–8.2) ng/mL | Intersubject pharmacokinetic variability in area under the curve, higher [4]: 41.1% | Subjects achieving the trough target ([5]; control group): 29.1% | Subjects achieving the trough target ([5]; genotype adapted dosing): 43.2% | Fraction metabolized through CYP3A5 (CYP3A5; hepatic enzymes from CYP3A5*1 allele carriers): 60% | Intrinsic tacrolimus clearance of CYP3A5 enzyme relative to CYP3A4 (CYP3A5; in vitro): twice
